Where two headings read alike, the source gives them in different places. Blank lines part the entries; values can stand above or below the compound they belong to.
Assays:
SV2A [1] = conditions: [^3H]UCB-J competitive binding, rat whole brain; cited from earlier work
SV2A [2] = conditions: rat brain homogenate; cited from earlier work
SV2A [3] = molecular target: T1, SV2A (Mus musculus, UniProt Q9JIS5); format: binding
In short: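 Mouse brain homogenate in 50 mM Tris-HCl with 2 mM MgCl2, pH 7.4, at 0.01 mg protein per well. Unlabelled ligand added from standard solutions of 0.1–50,000 nM, plus radioligand (~0.074 MBq, 2.3 nM). Shaken at 37 °C for 30 min, filters washed twice with buffer, then gamma counted. Binding expressed as pmol/mg protein. Nonspecific binding defined with 0.05 mM unlabelled ligand. Specific binding plotted against log total (hot + cold) ligand concentration.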

SV2A [4] = molecular target: T1, SV2A; format: binding; remark: listed apart in the source
SV2A [5] = molecular target: T1, SV2A; assay: Dynamic small animal PET imaging of mouse brain with [^18F]SynVesT-1; format: in vivo
In short: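 Female WT (C57BL/6J) and APP/PS1 mice, 88 ± 4 weeks, n = 3 each, under 1.5–2.5% isoflurane on a heating pad. Radiotracer given as an i.v. lateral tail-vein bolus (10.28 ± 3.74 MBq in 0.1 mL). Baseline emission data acquired 0–90 min p.i. on small-animal PET/CT. OSEM3D/MAP reconstruction with decay, attenuation, scatter, normalization and randoms corrections. Images co-registered to mouse brain atlas space for regional time-activity curves.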

[6] = system: SV2A binding in the hippocampus; conditions: APP/PS1 mice vs WT, [^11C]UCB-J PET; cited from earlier work
[7] = rodent brain, from time-activity curves

T1 sequence (Q9JIS5 whole entry): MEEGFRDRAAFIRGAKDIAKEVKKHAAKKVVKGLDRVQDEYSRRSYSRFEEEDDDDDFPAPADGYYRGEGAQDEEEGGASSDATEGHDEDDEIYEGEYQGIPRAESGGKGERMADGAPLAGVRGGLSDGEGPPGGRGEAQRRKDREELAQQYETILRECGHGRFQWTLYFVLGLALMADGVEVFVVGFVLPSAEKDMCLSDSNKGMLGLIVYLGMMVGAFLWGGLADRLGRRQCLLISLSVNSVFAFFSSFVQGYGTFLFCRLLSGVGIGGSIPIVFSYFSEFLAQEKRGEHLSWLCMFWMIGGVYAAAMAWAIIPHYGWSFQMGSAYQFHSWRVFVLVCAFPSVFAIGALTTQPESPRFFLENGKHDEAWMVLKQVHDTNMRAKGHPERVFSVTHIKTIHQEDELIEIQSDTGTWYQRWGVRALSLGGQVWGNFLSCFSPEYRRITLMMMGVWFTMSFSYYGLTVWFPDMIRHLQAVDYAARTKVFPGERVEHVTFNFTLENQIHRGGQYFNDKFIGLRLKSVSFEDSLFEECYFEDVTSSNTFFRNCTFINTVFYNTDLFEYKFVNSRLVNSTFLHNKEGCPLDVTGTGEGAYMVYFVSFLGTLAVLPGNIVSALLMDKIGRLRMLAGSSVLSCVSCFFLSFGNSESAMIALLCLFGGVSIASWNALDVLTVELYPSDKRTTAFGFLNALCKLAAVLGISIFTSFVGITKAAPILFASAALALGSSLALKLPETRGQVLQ

Structure (SMILES): Cc1cnccc1CN1C[C@@H](c2cc(F)cc(F)c2)CC1=O [SynVesT-1]
Ki (SV2A [1]): 2.2 nM

Structure (SMILES): Cc1cnccc1CN1C[C@@H](c2cc(F)c(F)c(F)c2)CC1=O [UCB-J]
Kd (SV2A [2]): 2.6 ± 0.25 nM

Kd (SV2A [3]; mouse brain homogenate, 37 °C, 30 min, Kd=Ki=IC50−[radioligand]): 19.6 ± 1.38 nM
Kd (SV2A [4]; WT mouse brain sections, nonspecific binding with 1 mM levetiracetam): 9.8 ± 1.7 nM
Structure (SMILES): Cc1cnccc1CN1C[C@@H](c2cc(F)cc(F)c2)CC1=O [[^18F]SynVesT-1, (R)-4-(3-Fluoro-5-(fluoro-^18F)phenyl)-1-((3-methylpyridin-4-yl)methyl)pyrrolidin-2-one]

Bmax (SV2A [3]; mouse brain homogenate): 4.54 pmol/mg protein
Bmax (range over homologous competitive and autoradiographic saturation assays) (SV2A [3]; rodent brain tissue): 4.5–18 pmol/mg protein
Time of peak of brain time-activity curves (SV2A [5]; WT and APP/PS1 mice, i.v. bolus, 0–90 min scan): ≤ 20 min p.i.
BBB penetration (SV2A [5]; [7]): efficient BBB penetration
Binding kinetics in brain (SV2A [5]; [7]): reversible binding kinetics
Bmax (SV2A [4]; WT mouse brain sections): 1.8 ± 0.1 pmol/mg of brain tissue
Bmax (SV2A [4]; WT mouse brain sections, assuming 10% of brain tissue is protein): 18 ± 1 pmol/mg protein
Radioligand concentration at which total binding appeared to saturate (SV2A [4]; mouse brain sections): above 25 nM
Structure (SMILES): Cc1cnccc1CN1C[C@@H](c2cc(F)cc([18F])c2)CC1=O [[^18F]SynVesT-1, (R)-4-(3-Fluoro-5-(fluoro-^18F)phenyl)-1-((3-methylpyridin-4-yl)methyl)pyrrolidin-2-one]

Structure (SMILES): CN1CCN(CCOc2cc(OC3CCOCC3)c3c(Nc4c(Cl)ccc5c4OCO5)ncnc3c2)CC1 [saracatinib]
Effect of treatment on decreased hippocampal SV2A binding [6]: restored to the same level as the WT mice
